Measurements: ChEMBL document CHEMBL4513216, “Probing the Open Global Health Chemical Diversity Library for Multistage-Active Starting Points for Next-Generation Antimalarials” (ACS Infect Dis, 2020)

Assay: Toxicity liver stage against HepG2, at 10uM
Format: cell-based
Set-up: test concentration 10 uM, cell line HepG2-A16-CD81EGFP
Details: human, HepG2-A16-CD81EGFP cells; read-out: INHIBITION
In short: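 Uninfected HepG2-A16-CD81EGFP cells, 3 × 10^3 per well, 1536-well, plated on prespotted compound at 10 μM final, parasite-free screening media added to match infected plates; puromycin 10 μM positive, DMSO 0.5% negative; run in parallel with 48 h PbLuc assay at 37 °C, 5% CO2; viability by CellTiter-Glo luminescence, normalized to controls.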

Row | Compound | cytotoxicity at 10 µM [%]
1 | CCOCCCNC(=O)C(NC(=O)Cc1cccs1)c1ccc(C)cc1 (stereo unspecified) | 13.2
2 | CN(Cc1cc(C[C@@H]2C[C@H](N)C2(C)C)no1)c1ccccc1 | -1.8
3 | CNC(=O)c1nc(COc2ccc3c(c2)OCO3)no1 | 2.03
4 | O=C(CCc1ccccc1)NCC1CCN(Cc2ccccc2)CC1 | -6.29
5 | Cc1nnc([C@H]2C[C@H]3OCC[C@H]3N(S(=O)(=O)N(C)C)C2)o1 | -8.44
6 | COc1ccc(N2CCOCC3(CCCN(c4cnccn4)C3)C2)cc1 (stereo unspecified) | 4.29
7 | CCc1ccc(C(O)CN2CCN(c3cccc(OC)c3)CC2)cc1 (stereo unspecified) | 11.2
8 | c1ccc(-c2nnc3sc(CCN4CCCC4)nn23)cc1 | 6.04
9 | Oc1nnc(-c2cccs2)c2sc(N3CCCCC3)nc12 | 7.52
10 | Cc1csc2c(C3CCN(CCOc4ccccc4F)CC3)nc(C)n12 | 5.89
11 | Cn1ccnc1C(O)c1ccccc1N1CCN(Cc2ccsc2)CC1 (stereo unspecified) | 3.19
12 | CN(C)c1cc(C2CCCN(S(=O)(=O)C3CCCC3)C2)ccn1 (stereo unspecified) | -20.8
13 | Cn1nccc1CCC(=O)N1CCC(c2cnccn2)CC1 | -21.7
14 | O=C(NCCCO)Nc1cnc2cc(Cl)ccc2c1O | 2.05
15 | COc1ccc(CN2CCC(c3nnc(-c4scnc4C)o3)CC2)cc1 | -5.03
16 | CN(C)[C@@H]1CN(C(=O)COc2cccc(F)c2)C[C@H]1O | -10.4
17 | CN(CCCOc1ccccc1)C(=O)c1csc(-c2nnc[nH]2)n1 | 10.4
18 | N#CCCn1cnc2c(F)cc(Br)cc2c1=O | 0.997
19 | O=C(c1c[nH]nn1)N1CCCC1C1CCCCC1 (stereo unspecified) | 3.81
20 | O=C(CCn1cncn1)NCC1CCOC1 (stereo unspecified) | -43.4
21 | Cn1cc(NC(=O)c2cccc(-n3cnnn3)c2)cn1 | 5.39
22 | CC(NCCn1cccn1)c1cc(F)ccc1F (stereo unspecified) | 6.33
23 | O=C(NCC1CCCN1Cc1ccccc1)NCC1(O)CCC1 (stereo unspecified) | -9.17

Row | Compound | cytotoxicity at 10 µM [%]
24 | CC(C)(NCCCOc1ccc(C#N)cc1)c1nccs1 | -0.476
25 | CCN(CC)S(=O)(=O)c1ccc(CNC(=O)N2CCCCCC2)cc1 | -2.9
26 | O=C(CN1CCOCC1)N1CCN(C2CCc3ccc(F)cc32)CC1 (stereo unspecified) | 6.24
27 | CC(CCN1CCCC1=O)NCc1cnc(C2CCC2)s1 (stereo unspecified) | -0.743
28 | c1ccc2sc(N3CCCC(Cn4cncn4)C3)nc2c1 (stereo unspecified) | -40.1
29 | CC(C)n1nc2c(cc1=O)CN(Cc1nc(-c3ccco3)no1)CC2 | 2.35
30 | OCC1CCN(c2ccc(NCc3ccsc3)nc2)CC1 | 8.94
31 | Clc1cccc(C(CNCc2ccccn2)N2CCOCC2)c1 (stereo unspecified) | -12
32 | N#Cc1ccc(S(=O)(=O)NC(=O)c2csc(-c3ccco3)n2)cc1 | -8.17
33 | COc1ncccc1CNc1snc(Cl)c1C#N | 10.2
34 | CCc1nsc(N2CCCN(C(=O)COc3ccccc3)CC2)n1 | -1.74
35 | CCN(CC1CN(Cc2ccn(C(C)C)n2)CCO1)c1cccnn1 (stereo unspecified) | 5.06
36 | CCN(CC1CCCO1)C(=O)Nc1cccc(N2CCOCC2)c1 (stereo unspecified) | 8.44
37 | CCOCCN1CCN(Cc2nc(C)no2)CC1CC (stereo unspecified) | 13.1
38 | CC(C)c1noc(CN(Cc2ccccc2)C2CC2)n1 | 0.563
39 | Cc1cc(NCc2ccccc2CN2CCCCC2)n2ncnc2n1 | -1.86
40 | O=C(Nc1nnc(C2CC2)s1)NC1CCOc2ccccc21 (stereo unspecified) | 24.2
41 | Cc1ncsc1C(=O)N1CCN(CCC(C)C)CC1 | 9.34
42 | Cc1cccc(CC(=O)N2CCOCC2c2c(C)n[nH]c2C)c1 (stereo unspecified) | 9.18
43 | Cc1cc2cc(CNC3CCN(CC(=O)N(C)C)CC3)oc2cc1C | -5.95
44 | O=C(Nc1ccc(CC(=O)N2CCSCC2)cc1)NC1CC1 | -2.42
45 | CC(C)c1ccc(CCC(=O)N(C)C2CCN(C)C2=O)cc1 (stereo unspecified) | -7.79
46 | CCc1ncc(C(=O)N2CCn3c(CC)nnc3C2)s1 | 1.03

Row | Compound | cytotoxicity at 10 µM [%]
47 | O=C(NCCCNC(=O)C1CCC1)NCCn1cccc1 | 0.215
48 | OCC(O)CSCc1ccc(Cl)cc1Cl (stereo unspecified) | -148
49 | COc1cccc(OCC(=O)N(C)c2cccnc2)c1 | -2.66
50 | CC1COCCN1Cc1nc(Cc2ccccc2)no1 (stereo unspecified) | 5.17
51 | Cc1nnc(CN2CCCC2c2ccsc2)o1 (stereo unspecified) | 3.22
52 | NC(=O)CNC(=O)c1ccc(CNCc2ccc(F)cc2F)cc1 | -43.4
53 | CC(C)N(Cc1ccc(C#N)cc1)C(=O)Nc1ccccn1 | -0.518
54 | OC1CCN(Cc2ccc(CNc3ccc(Cl)cn3)cc2)CC1 | 0.313
55 | O=C(CN1CCOCC1CC(=O)c1ccco1)NCc1ccccn1 (stereo unspecified) | -4.92
56 | Cn1nc(C(C)(C)C)cc1NC(=O)Cn1ccccc1=O | -10.5
57 | CCCS(=O)(=O)N1C[C@@H](c2ccccc2)[C@@]2(CCNC2=O)C1 | -109
58 | O=C(c1ccncc1)N1CCC2(CC1)CCN(C(=O)c1cccnc1)C2 | -93
59 | Cc1cnc(N2CCc3c(c(COc4cncnc4)nn3C)C2)nc1 | -98.8
60 | NC(=O)[C@H]1CCCN(c2nccc(-c3c[nH]nc3-c3cccnc3)n2)C1 | -5.89
61 | COc1cccc(OC)c1-c1ccnc2cc(CC(=O)NC(C)C)nn12 | -8.05
62 | CC(C)[C@H](NS(C)(=O)=O)C(=O)NCc1cc(-c2ccco2)nn1C | -10.5
63 | CSc1ccc(C(C(=O)O)N2CCC(CO)CC2)cc1 (stereo unspecified) | 3.68
64 | Cc1nccn1-c1ccc(NC(=O)C2CCCN2Cc2ccoc2)cc1 (stereo unspecified) | 0.184
65 | OC[C@@H]1CCCN1Cc1cn(C2CCN(C3CCCC3)CC2)nn1 | -3.73
66 | Cc1c[nH]c(CN2CCCCC2CCn2ccnc2C)c(C)c1=O (stereo unspecified) | 0.585
67 | Cc1cccc(C)c1Oc1ncccc1CNC(=O)C1COC(=O)N1 (stereo unspecified) | -4.65
68 | CSCC[C@@H](CO)Nc1ccc(-c2nc(C3CC3)no2)cn1 | 0.957
69 | Cc1ccc(F)c(NC(=O)CCC(=O)N(C)Cc2nc(C)c[nH]2)c1 | 7.05

Row | Compound | cytotoxicity at 10 µM [%]
70 | CNc1nc(N2CCN(Cc3ccsc3)C(CCO)C2)nc2c1CCC2 (stereo unspecified) | 3.96
71 | COCc1cc(N2CCN(c3ccc(Cl)cn3)CC2)n2nccc2n1 | 8.89
72 | Oc1cc(CN2CCCCC2c2cccnc2)nc2c(F)cccc12 (stereo unspecified) | -6.88
73 | CN(C)c1ncc(CNC2CC(=O)N(CCc3cccc(Cl)c3)C2)s1 (stereo unspecified) | -132
74 | CN(C)c1cnn(CC(=O)N2CCN(c3ccccc3)CC2)c(=O)c1 | -13.8
75 | CN(CC(=O)N1CCOC(CCc2ccccc2)C1)Cc1ccccn1 (stereo unspecified) | -1.83
76 | CSCc1noc(CNC(=O)C2CCN(C3CCCCC3)CC2)n1 | 8.45
77 | Cc1cc(C(=O)N2CCCC3(CNC(=O)O3)C2)c2c(C)nn(C)c2n1 (stereo unspecified) | 10.8
78 | CCOCCC(=O)N1CCc2cccc(S(=O)(=O)N3CCOCC3)c2C1 | -7.41
79 | COc1ccc(-n2ncc(C(C)NC3CCSCC3)c2C)cc1 (stereo unspecified) | -4.57
80 | Cc1ccc(-c2ncc(C(=O)N3CCCC(CCN)C3)c(O)n2)cc1 (stereo unspecified) | -7.98
81 | Cc1nccc(-c2cccc(NCC(=O)N3CCCC(C)C3)c2)n1 (stereo unspecified) | -6.27
82 | CC(=O)Nc1nc(C(=O)N2CCCC(n3nc(C)nc3C)C2)cs1 (stereo unspecified) | -2.06
83 | CCNc1cc2c(nn1)CCN(C(=O)c1ccnc(-n3ccnc3)c1)C2 | -3.01
84 | Cc1cnn(CCNCC(O)COc2ccc(F)cc2)c1 (stereo unspecified) | -1.76
85 | NC(=O)CN1CCCN(C(=O)Cc2ccc(Br)cc2)CC1 | -6.58
86 | CC(C)(O)CN1CCN(C(=O)c2sccc2C#N)CC1 | -7.3
87 | CCc1nc(CN2CCCN(C(=O)c3ccco3)CC2)cs1 | 5.03
88 | CCn1cc(NC(=O)C2CCN(Cc3nc(C(C)C)no3)CC2)cn1 | 0.449
89 | O=C(CCNC(=O)c1ccoc1)Nc1cc(F)cc(F)c1 | -7.41
90 | Cc1noc(C)c1CN1CCc2nn(C(C)C)c(=O)cc2C1 | -8.87
91 | COC(C(=O)N1CCCN(Cc2cscn2)CC1)c1ccccc1 (stereo unspecified) | -8.34
92 | CC(C)CCC(=O)NC(C)c1nnc2n1CCCCC2 (stereo unspecified) | -7.76

Row | Compound | cytotoxicity at 10 µM [%]
93 | Cc1nc(CN2CCCC2c2ccsc2)nc2ccccc12 (stereo unspecified) | 0.89
94 | c1c(CN2CCCC2)nc2n1CCN(C1CCOCC1)C2 | 0.641
95 | CC(C)n1nc(Cn2cccc2)c2c1CN(Cc1ccoc1)C2 | 1.49
96 | O=C(NCC1CC1)[C@H]1C[C@@H]2CCN(CCc3ccccc3)C[C@H]2O1 | -75.5
97 | CC(C)N1CC[C@H]2[C@H](C[C@@H](Cn3cccn3)N2c2nccs2)C1 | 3.28
98 | O=C(C1CCCC1)N1C[C@@H]2CCN(c3cccnc3)C[C@@H]2C1 | -78.4
99 | CO[C@@H]1CCN(Cc2nccs2)C[C@@H]1Cc1cccc(C)c1 | -71.8
100 | O=C(O)[C@]12CCCN(CC3CCOC3)C[C@H]1CN(c1ncccn1)C2 (stereo partly specified) | -104
101 | Cc1noc(C)c1CN1Cc2cnn(C)c2C(COCC2CC2)C1 (stereo unspecified) | -76.5
102 | CN(C)CCN1C[C@@H]2CN(S(=O)(=O)c3ccccc3)C[C@@H]2C1=O | -112
103 | O=C(C[C@@H]1COC[C@H]2CN(Cc3cccnc3)C[C@@H]12)NCC1CC1 | 0.752
104 | COCC1CN(CCOc2ccc(Cl)cc2)Cc2c1cnn2C (stereo unspecified) | -102
105 | COc1cccc(CN2CCc3nc4ccsc4c(=O)n3CC2)c1 | -26.5
106 | CN1CCCN(C(=O)c2ccnn2-c2ccc3ccccn23)CC1 | -107
107 | CN(C)CCN1CCO[C@H]2CCN(C(=O)c3cccs3)CC[C@@H]21 | -8.32
108 | CC(C)CO[C@H]1CN(S(=O)(=O)c2cn(C)cn2)[C@@H]2CCCO[C@H]12 | -148
109 | Cc1cnc(N2CCC3(CC2)CN(c2ccsc2)C(=O)CO3)nc1 | 7.34
110 | C=C1C(C)(C)[C@@H]2CC[C@]1(C(=O)N1CCC(n3cc(CO)nn3)CC1)C2 | -7.73
111 | CNC(=O)N1C[C@@H]2C[C@H](C(=O)Nc3cccnc3)[C@H](C1)O2 | -76.2
